In one experiment the target is T1, Adenosine receptor A2b (Homo sapiens, UniProt P29275).
T1 sequence (P29275 whole entry): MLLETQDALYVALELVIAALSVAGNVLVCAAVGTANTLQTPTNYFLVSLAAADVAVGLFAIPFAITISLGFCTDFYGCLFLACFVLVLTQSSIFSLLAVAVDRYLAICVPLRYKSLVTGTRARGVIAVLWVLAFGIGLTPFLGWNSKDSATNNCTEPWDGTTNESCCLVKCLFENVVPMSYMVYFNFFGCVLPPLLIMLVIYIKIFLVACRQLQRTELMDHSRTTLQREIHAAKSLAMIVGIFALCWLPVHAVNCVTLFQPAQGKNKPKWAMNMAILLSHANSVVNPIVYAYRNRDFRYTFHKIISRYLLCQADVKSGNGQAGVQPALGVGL
In words: Antagonist activity at human cloned adenosine A2B cells expressed in CHO cells assessed as inhibition of NECA-stimulated cAMP production. The experiment is classed as functional, cell-based. The method, boiled down: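 CHO cells with human A2B receptor, trypsin-detached, 1×10^6 cells/assay, in buffered salt medium pH 7.4 with 2 IU/ml adenosine deaminase and Ro 20-1724, preincubated 10 min at 37 °C. Antagonism of 100 nM NECA-stimulated cAMP. Stopped with cold 6% TCA, ether-extracted, cAMP measured by [3H]cAMP competition protein binding. IC50 from sigmoid nonlinear regression, n = 4, mean ± SEM.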
(Cyclic AMP is a second messenger, typically raised through Gs and lowered through Gi signalling.)

The next experiment addresses T2, Adenosine receptor A1 (Homo sapiens, UniProt P30542).
T2 sequence (P30542 whole entry): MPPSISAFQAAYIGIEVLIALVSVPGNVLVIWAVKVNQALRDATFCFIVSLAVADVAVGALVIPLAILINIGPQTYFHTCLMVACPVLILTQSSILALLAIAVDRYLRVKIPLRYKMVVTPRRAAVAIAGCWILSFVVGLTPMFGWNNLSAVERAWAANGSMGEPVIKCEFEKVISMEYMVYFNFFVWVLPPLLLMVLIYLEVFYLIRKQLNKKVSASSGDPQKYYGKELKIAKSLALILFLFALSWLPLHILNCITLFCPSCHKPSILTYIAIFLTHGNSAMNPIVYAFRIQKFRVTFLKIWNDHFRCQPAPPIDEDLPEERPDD
Description: Displacement of [3H]DPCPX from human cloned adenosine A1 receptor expressed in CHO cells. Type of experiment: cell-based.

The next experiment has as its target Adenosine receptor A2a (Homo sapiens, UniProt P29274). Description: Displacement of [3H]ZM241385 from human cloned adenosine A2A receptor expressed in CHO cells. The experiment is classed as cell-based. (Displacement assays read how much labelled ligand stays bound in the presence of the test substance.)
Another experiment concerns the target T3, Adenosine receptor A3 (Homo sapiens, UniProt P0DMS8).
T3 sequence (P0DMS8 whole entry): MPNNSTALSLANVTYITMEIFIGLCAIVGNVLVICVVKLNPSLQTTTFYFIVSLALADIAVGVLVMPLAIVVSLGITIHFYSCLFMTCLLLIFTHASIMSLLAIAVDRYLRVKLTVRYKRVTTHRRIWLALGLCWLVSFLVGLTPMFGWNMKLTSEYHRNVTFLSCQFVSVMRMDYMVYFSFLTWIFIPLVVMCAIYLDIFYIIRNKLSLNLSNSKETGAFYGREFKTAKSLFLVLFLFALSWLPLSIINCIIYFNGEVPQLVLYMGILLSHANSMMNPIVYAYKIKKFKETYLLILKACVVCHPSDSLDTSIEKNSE
In words: Displacement of [3H]MRE3008F20 from human cloned adenosine A3 receptor expressed in CHO cells. Type of experiment: cell-based.

Broadly, the IC50 is the concentration at which inhibition is half-maximal. The Ki is the equilibrium dissociation constant of an inhibitor or competing ligand from its target. Low readings indicate higher affinity, high ones lower affinity.

Adenosine receptor A2a, sequence (P29274 whole entry): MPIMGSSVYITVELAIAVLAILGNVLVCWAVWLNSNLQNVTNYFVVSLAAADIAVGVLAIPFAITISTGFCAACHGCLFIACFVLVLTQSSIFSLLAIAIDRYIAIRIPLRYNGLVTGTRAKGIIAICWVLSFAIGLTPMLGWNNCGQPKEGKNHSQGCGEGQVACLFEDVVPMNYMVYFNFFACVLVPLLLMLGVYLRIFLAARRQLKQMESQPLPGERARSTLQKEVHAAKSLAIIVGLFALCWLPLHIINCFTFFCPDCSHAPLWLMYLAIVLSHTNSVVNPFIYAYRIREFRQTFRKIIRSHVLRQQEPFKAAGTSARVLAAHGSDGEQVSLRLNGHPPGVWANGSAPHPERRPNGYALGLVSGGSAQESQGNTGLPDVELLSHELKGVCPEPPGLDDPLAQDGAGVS

`CCCn1c(=O)c2c(nc3[nH]c(-c4ccc(OC)cc4)cn32)n(Cc2ccccc2)c1=O`: the IC50 on Adenosine receptor A2b was > 1000 nM.
On the same count and under the same terms, next, `CCCn1c(=O)c2c(nc3[nH]c(-c4ccc(-c5ccccc5)cc4)cn32)n(Cc2ccccc2)c1=O`: > 1000 nM.
On to `CCCn1c(=O)c2c(nc3n2CC(c2ccccc2)=C3)n(Cc2ccccc2)c1=O`, for which the IC50 on Adenosine receptor A2b was > 1000 nM.
For the molecule `CCCn1c(=O)c2c(nc3[nH]c(-c4ccc(F)cc4)cn32)n(Cc2ccccc2)c1=O`, on Adenosine receptor A2b, the half-maximal inhibitory concentration (IC50) is > 1000 nM.
Same read-out and setting: next, `CCCn1c(=O)c2c(nc3[nH]c(-c4ccccc4)cn32)n(Cc2ccccc2)c1=O`: > 1000 nM.
As to `CCCn1c(=O)c2c(nc3[nH]c(C)cn32)n(Cc2ccncc2)c1=O`, the results for the Ki on Adenosine receptor A1, on Adenosine receptor A2a and at Adenosine receptor A3 were > 1000 nM, > 1000 nM and 141 nM, respectively. Moreover, the IC50 at Adenosine receptor A2b was > 1000 nM.
`C=CCn1c(=O)c2c(nc3[nH]c(C)cn32)n(Cc2ccccc2)c1=O`: the Ki on Adenosine receptor A1 is > 1000 nM; at Adenosine receptor A2a, > 1000 nM; at Adenosine receptor A3, 5.13 nM. In addition, on Adenosine receptor A2b, the IC50 was > 1000 nM.
`Cc1cn2c(nc3c2c(=O)n(CCO)c(=O)n3Cc2ccccc2)[nH]1`: the Ki is > 1000 nM at Adenosine receptor A1, > 1000 nM on Adenosine receptor A2a and 38 nM on Adenosine receptor A3. Further, at Adenosine receptor A2b, the IC50 was > 1000 nM.
For the molecule `Cc1cn2c(nc3c2c(=O)n(CCN(C)C)c(=O)n3Cc2ccccc2)[nH]1`, the Ki was > 1000 nM at Adenosine receptor A1, > 1000 nM on Adenosine receptor A2a and 98 nM at Adenosine receptor A3. Also, the IC50 on Adenosine receptor A2b was > 1000 nM.
`CCn1c(C)cn2c3c(=O)[nH]c(=O)n(Cc4ccccc4)c3nc12`: the Ki at Adenosine receptor A1, at Adenosine receptor A2a and on Adenosine receptor A3 was > 1000 nM throughout. Besides, the IC50 at Adenosine receptor A2b is > 1000 nM.
`CCCn1c(=O)c2c(nc3[nH]c(C)cn32)n(Cc2cccnc2)c1=O`: the Ki was > 1000 nM at Adenosine receptor A1, > 1000 nM on Adenosine receptor A2a and 57 nM on Adenosine receptor A3. In addition, the IC50 on Adenosine receptor A2b is > 1000 nM.
With `CCCn1c(=O)c2c(nc3[nH]c(C)cn32)n(Cc2ccccn2)c1=O`, the Ki on Adenosine receptor A1 was > 1000 nM; at Adenosine receptor A2a it was > 1000 nM; at Adenosine receptor A3 it was 34 nM. Besides, on Adenosine receptor A2b, the IC50 is > 1000 nM.
On to `Cc1cn2c(nc3c2c(=O)n(CCCO)c(=O)n3Cc2ccccc2)[nH]1`, for which the Ki was > 1000 nM at Adenosine receptor A1, > 1000 nM on Adenosine receptor A2a and 110 nM on Adenosine receptor A3. For the same molecule, the IC50 on Adenosine receptor A2b was > 1000 nM.
As for `CCOC(=O)Cn1c(=O)c2c(nc3[nH]c(C)cn32)n(Cc2ccccc2)c1=O`, the Ki on Adenosine receptor A1 is > 1000 nM; on Adenosine receptor A2a, > 1000 nM; at Adenosine receptor A3, 20 nM. The IC50 on Adenosine receptor A2b was > 1000 nM.
Regarding `CC(=O)Cn1c(=O)c2c(nc3[nH]c(C)cn32)n(Cc2ccccc2)c1=O`, the Ki is > 1000 nM at Adenosine receptor A1, > 1000 nM at Adenosine receptor A2a and 182 nM at Adenosine receptor A3. For the same molecule, the IC50 at Adenosine receptor A2b is > 1000 nM.
With `Cn1c(=O)c2c(nc3[nH]c(-c4ccccc4)cn32)n(C)c1=O`, the inhibitory constant (Ki) on Adenosine receptor A1, on Adenosine receptor A2a and on Adenosine receptor A3 was > 1000 nM each time. In addition, the IC50 on Adenosine receptor A2b was > 1000 nM.
With `CCCn1c(=O)c2c(nc3n(CC)c(C)cn23)n(Cc2ccccc2)c1=O`, the Ki was > 1000 nM on Adenosine receptor A1, > 1000 nM on Adenosine receptor A2a and 200 nM at Adenosine receptor A3. The IC50 on Adenosine receptor A2b is > 1000 nM.
Turning to `C#CCn1c(=O)c2c(nc3[nH]c(C)cn32)n(Cc2ccccc2)c1=O`, the inhibitory constant (Ki) was > 1000 nM at Adenosine receptor A1, > 1000 nM at Adenosine receptor A2a and 15 nM at Adenosine receptor A3. At Adenosine receptor A2b, the IC50 is > 1000 nM.
Take `Cc1cn2c3c(=O)[nH]c(=O)n(Cc4ccccc4)c3nc2n1C(C)CO` (stereo not given): the Ki on Adenosine receptor A1, at Adenosine receptor A2a and at Adenosine receptor A3 was > 1000 nM in each case. The IC50 at Adenosine receptor A2b is > 1000 nM.
On to `Cc1cn2c(nc3c2c(=O)[nH]c(=O)n3Cc2ccccc2)[nH]1`, for which the Ki at Adenosine receptor A1 is > 1000 nM; on Adenosine receptor A2a it was > 1000 nM; at Adenosine receptor A3 it was 148 nM. The IC50 on Adenosine receptor A2b was > 1000 nM.

For the origin of these results see ChEMBL document CHEMBL1139241, “Structure-activity relationship studies of a new series of imidazo[2,1-f]purinones as potent and selective A(3) adenosine receptor antagonists” (Bioorg Med Chem, 2008).
